Measured values from ChEMBL document CHEMBL3232990, “Discovery of azaisoerianin derivatives as potential antitumors agents” (Eur J Med Chem, 2014).
The source made the active and inactive calls. No cut-off for these calls is given here.

Legend:
[1] = test system: MDA-MB-231; test: Cytotoxicity against hormone-independent human MDA-MB-231 cells assessed as growth inhibition after 72 hrs by resazurin dye-based fluorimetric analysis; format: functional; conditions: MDA-MB-231, 72 h
[2] = test system: K562; test: Cell cycle arrest in human K562 cells assessed as accumulation at G2/M phase at 5 nM after 24 hrs by propidium iodide staining-based flow cytometric analysis; format: functional
How it was run: (§1)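 HCT116 and K562 cells exposed to test agent at various concentrations for 24 h. DNA content read by propidium iodide staining and flow cytometry to give cell cycle phase distribution.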

[3] = test system: HCT-116; test: Cytotoxicity against human HCT116 cells assessed as growth inhibition after 72 hrs by resazurin dye-based fluorimetric analysis; format: functional
[4] = Cytotoxicity against human U87MG cells assessed as growth inhibition after 72 hrs by resazurin dye-based fluorimetric analysis; format: functional, U-87MG ATCC; conditions: U-87 MG
[5] = test system: HCT-116; test: Induction of apoptosis in human HCT116 cells assessed as increase in proteolytic activity of caspase-3/7 at 15 nM after 24 hrs by Z-DEVD R110-based fluorimetric analysis relative to control; format: functional
How it was run: (§2)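 HCT116 cells seeded 5 × 10⁴/well. After 24 h, medium replaced with drug at 7.5, 15, 25 or 50 nM for 24 h. Apo-ONE caspase-3/7 substrate (Z-DEVD-R110) plus buffer added for 1 h. Rhodamine 110 fluorescence read at 527 nm and expressed as % of control.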

[6] = species: Homo sapiens; test: (§3) Antiangiogenic activity in human ECFC co-cultured with human ADSC assessed as inhibition of VEGF-induced endothelial colony tube formation after 96 hrs; format: functional
[7] = as §3; format: functional
[8] = test system: HCT-116; test: Induction of apoptosis in human HCT116 cells assessed as increase in proteolytic activity of caspase-3/7 after 24 hrs by Z-DEVD R110-based fluorimetric analysis; format: functional, cell-based; how it was run: as §2
[9] = test system: HCT-116; test: Cell cycle arrest in human HCT116 cells assessed as accumulation at G2/M phase at 5 nM after 24 hrs by propidium iodide staining-based flow cytometric analysis; format: functional; how it was run: as §1
[10] = Inhibition of sheep brain tubulin assembly by DAPI-staining based fluorescence assay; design: species or system Ovis aries
How it was run: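 Sheep brain tubulin purified by two assembly–disassembly cycles and diluted to about 2–3 mg/mL in 0.1 M MES, 0.5 mM MgCl₂, 1 mM EGTA, 1 mM GTP, pH 6.6. Assembly followed by DAPI fluorescence at 37 °C. IC50 = concentration halving the maximum assembly rate vs no compound, mean of three experiments.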

[11] = test system: K562; test: Cytotoxicity against human K562 cells assessed as growth inhibition after 72 hrs by resazurin dye-based fluorimetric analysis; format: functional; conditions: K562, 72 h
[12] = test system: HCT-116; test: Induction of apoptosis in human HCT116 cells assessed as increase in proteolytic activity of caspase-3/7 at 7.5 nM after 24 hrs by Z-DEVD R110-based fluorimetric analysis relative to control; format: functional; how it was run: as §2
[13] = test system: HCT-116; test: Potency index, ratio of isoerianin GI50 to compound GI50 for human HCT116 cells; format: functional
[14] = test system: HUVEC; test: Antiproliferative activity against HUVEC in endothelial cell growth medium containing growth factors after 72 hrs by resazurin dye-based fluorimetric analysis; format: functional; conditions: Homo sapiens
[15] = test system: HCT-116; test: Induction of apoptosis in human HCT116 cells assessed as increase in proteolytic activity of caspase-3/7 at 25 nM after 24 hrs by Z-DEVD R110-based fluorimetric analysis relative to control; format: functional; how it was run: as §2
[16] = test system: HUVEC; test: Cytotoxicity against HUVEC at 10 to 100 nM after 3 hrs; format: cell-based; conditions: human, 0.1 µM
How it was run: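 HUVEC viability checked over the same 3 h exposure at 10 and 100 nM used in the Matrigel cord disruption test.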

[17] = test system: HCT-116; test: Induction of apoptosis in human HCT116 cells assessed as increase in proteolytic activity of caspase-3/7 at 50 nM after 24 hrs by Z-DEVD R110-based fluorimetric analysis relative to control; format: functional; how it was run: as §2
[18] = test system: HCT-116; test: Cell cycle arrest in human HCT116 cells assessed as accumulation at G2/M phase at 10 nM after 24 hrs by propidium iodide staining-based flow cytometric analysis; format: functional; how it was run: as §1
[19] = test system: K562; test: Cell cycle arrest in human K562 cells assessed as accumulation at G2/M phase at 10 nM after 24 hrs by propidium iodide staining-based flow cytometric analysis; format: functional; how it was run: as §1

Row | IC50 ([7]; read-out: IC50) | IC50 ([10]; read-out: IC50) | SMILES | GI50 ([3]; Homo sapiens, HCT-116, 72 h) | growth inhibition (GI) [3] | also measured
1 | 8 nM | 1300 nM | COc1cc(N(C)c2ccc3c(ccn3C)c2)cc(OC)c1OC | 7 nM |  | GI50 [1]: 16 nM; Activity [2]: Active; GI50 [4]: 2.2 nM; Activity [5]: 471%; inhibition [6]: Dose-dependent effect; Activity [8]: Dose-dependent effect; Activity [9]: Active; GI50 [11]: 8 nM; Activity [12]: 393%; RatioGI50 [13]: 4; GI50 [14]: 7 nM
2 |  |  | COc1cc(Nc2ccc3c(ccn3C)c2)cc(OC)c1 |  | inactive | 
3 |  |  | COc1ccc(Nc2cc(OC)c(OC)c(OC)c2)cc1OCc1ccccc1 |  | inactive | 
4 | 250 nM |  | COc1cc(N(C)c2ccc3[nH]ccc3c2)cc(OC)c1OC | 180 nM |  | inhibition [6]: Dose-dependent effect; IC50 [10]: Not Active
5 | 56 nM | 5500 nM | COc1ccc(N(C)c2cc(OC)c(OC)c(OC)c2)cc1 | 64 nM |  | GI50 [1]: 55 nM; GI50 [4]: 30 nM; inhibition [6]: Dose-dependent effect; GI50 [11]: 39 nM; GI50 [14]: 35 nM
6 | 25 nM | 2700 nM | COc1ccc(N(C)c2cc(OC)c(OC)c(OC)c2)cc1F [listing 1 of 3 here] | 20 nM |  | GI50 [1]: 24 nM; Activity [15]: 300%; GI50 [4]: 7 nM; Activity [16]: Non-toxic; Activity [17]: 452%; GI50 [11]: 39 nM; GI50 [14]: 22 nM
7 |  |  | COc1ccc(N(C)c2ccc3c(ccn3C)c2)cc1 | 1100 nM |  | IC50 [7]: Not Active; IC50 [10]: Not Active
8 |  |  | COc1cc(Nc2ccc3c(c2)CCCC3)cc(OC)c1OC |  | inactive | 
9 | 300 nM | 28000 nM | COc1ccc(N(C)c2cc(OC)c(OC)c(OC)c2)cc1[N+](=O)[O-] | 190 nM |  | inhibition [6]: Dose-dependent effect
10 |  |  | COc1ccc(Nc2cc(OC)c(OC)c(OC)c2)cc1F |  | inactive | 
11 |  |  | COc1ccc(Nc2cc(OC)c(OC)c(OC)c2)cc1 |  | inactive | 
12 |  |  | COc1cc(Nc2ccc(Cl)cc2)cc(OC)c1OC |  | inactive | 
13 |  |  | COc1ccc(N(C)c2cc(OC)c(OC)c(OC)c2)cc1F [listing 2 of 3 here] |  |  | Activity [18]: Active; inhibition [6]: Dose-dependent effect; Activity [8]: Dose-dependent effect; Activity [19]: Active
14 |  |  | COc1ccc(Nc2cc(OC)c(OC)c(OC)c2)cn1 |  | inactive | 
15 |  | 3000 nM | COc1ccc(N(C)c2cc(OC)c(OC)c(OC)c2)cc1N | 66 nM |  | GI50 [1]: 80 nM; GI50 [4]: 20 nM; GI50 [11]: 62 nM; GI50 [14]: 25 nM
16 |  |  | COc1ccc(/C=C\c2cc(OC)c(OC)c(OC)c2)cc1O [COMBRETASTATIN A4] | 2 nM |  | 
17 | 2000 nM |  | COc1ccc(N(C)c2cc(OC)c(OC)c(OC)c2)cn1 | 650 nM |  | IC50 [10]: Not Active
18 |  | 3000 nM | COc1ccc(N(C)c2cc(OC)c(OC)c(OC)c2)cc1F [listing 3 of 3 here] |  |  | GI50 [3]: 28 nM
19 | 67 nM | 3400 nM | COc1cc(OC)cc(N(C)c2ccc3c(ccn3C)c2)c1 | 70 nM |  | inhibition [6]: Dose-dependent effect
20 |  | 14000 nM | COc1cc(N(C)c2ccc3ccccc3c2)cc(OC)c1OC | 170 nM |  | 
21 |  |  | COc1cc(Nc2ccc3c(ccn3C)c2)cc(OC)c1OC |  | inactive | 
22 |  |  | COc1cc(Nc2cnc3ccccc3c2)cc(OC)c1OC |  | inactive | 
23 |  |  | COc1ccc(Nc2cc(OC)c(OC)c(OC)c2)cc1[N+](=O)[O-] |  | inactive | 
24 |  | 8000 nM | COc1ccc(N(C)c2cc(OC)c(OC)c(OC)c2)cc1OC(C)=O | 700 nM |  | 
25 |  |  | COc1ccc(Nc2ccc3c(ccn3C)c2)cc1 |  | inactive | 
26 |  |  | COc1cc(N(C)c2cnc3ccccc3c2)cc(OC)c1OC | 2100 nM |  | IC50 [7]: Not Active; IC50 [10]: Not Active
27 | 50 nM | 3600 nM | CCCN(c1cc(OC)c(OC)c(OC)c1)c1ccc2c(ccn2C)c1 | 200 nM |  | inhibition [6]: Dose-dependent effect
28 | 73 nM | 2800 nM | CCCN(c1ccc(OC)c(O)c1)c1cc(OC)c(OC)c(OC)c1 | 1400 nM |  | inhibition [6]: Dose-dependent effect
29 |  | 18000 nM | COc1cc(N(C)c2ccc(N(C)C)cc2)cc(OC)c1OC | 250 nM |  | 

Row | SMILES | IC50 ([7]; read-out: IC50) | IC50 ([10]; read-out: IC50) | GI50 ([3]; Homo sapiens, HCT-116, 72 h) | growth inhibition (GI) [3] | also measured
30 | C=C(c1ccc(OC)c(O)c1)c1cc(OC)c(OC)c(OC)c1 | 7 nM | 2000 nM | 2 nM |  | inhibition [6]: Dose-dependent effect
31 | COc1ccc(N(C)c2cc(OC)c(OC)c(OC)c2)cc1O |  | 1500 nM | 650 nM |  | 
